Measured values as given in ChEMBL document CHEMBL5154850, “A platform for the rapid synthesis of proteolysis targeting chimeras (Rapid-TAC) under miniaturized conditions” (Eur J Med Chem, 2022).
The source made the active and inactive calls. The rule behind the calls is not given here.

What was measured:
[1] = target: T1, von Hippel-Lindau disease tumor suppressor/Androgen receptor (Homo sapiens, UniProt P10275+P40337); assay: PROTAC activity at VHL/AR in human LNCaP cells assessed as induction of AR degradation at 1 to 10 uM measured after 16 hrs by western blot analysis; type: cell-based; conditions: dose 1-10 µM
Summary of the method: (§1)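 LNCaP cells kept in RPMI with 10% FBS, 1% HEPES, 1% sodium pyruvate and 1% penicillin/streptomycin at 37 °C, 5% CO2, then exposed to PROTACs for 16 h. Lysis in RIPA buffer with protease inhibitors and 1 mM PMSF. BCA-equalized protein run on 7.5% SDS-PAGE, blocked in 5% milk/TBS-T, anti-AR primary overnight at 4 °C, β-actin loading control, HRP secondary 1 h, chemiluminescent imaging.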
Target sequence in this assay (P10275 whole entry, looked up): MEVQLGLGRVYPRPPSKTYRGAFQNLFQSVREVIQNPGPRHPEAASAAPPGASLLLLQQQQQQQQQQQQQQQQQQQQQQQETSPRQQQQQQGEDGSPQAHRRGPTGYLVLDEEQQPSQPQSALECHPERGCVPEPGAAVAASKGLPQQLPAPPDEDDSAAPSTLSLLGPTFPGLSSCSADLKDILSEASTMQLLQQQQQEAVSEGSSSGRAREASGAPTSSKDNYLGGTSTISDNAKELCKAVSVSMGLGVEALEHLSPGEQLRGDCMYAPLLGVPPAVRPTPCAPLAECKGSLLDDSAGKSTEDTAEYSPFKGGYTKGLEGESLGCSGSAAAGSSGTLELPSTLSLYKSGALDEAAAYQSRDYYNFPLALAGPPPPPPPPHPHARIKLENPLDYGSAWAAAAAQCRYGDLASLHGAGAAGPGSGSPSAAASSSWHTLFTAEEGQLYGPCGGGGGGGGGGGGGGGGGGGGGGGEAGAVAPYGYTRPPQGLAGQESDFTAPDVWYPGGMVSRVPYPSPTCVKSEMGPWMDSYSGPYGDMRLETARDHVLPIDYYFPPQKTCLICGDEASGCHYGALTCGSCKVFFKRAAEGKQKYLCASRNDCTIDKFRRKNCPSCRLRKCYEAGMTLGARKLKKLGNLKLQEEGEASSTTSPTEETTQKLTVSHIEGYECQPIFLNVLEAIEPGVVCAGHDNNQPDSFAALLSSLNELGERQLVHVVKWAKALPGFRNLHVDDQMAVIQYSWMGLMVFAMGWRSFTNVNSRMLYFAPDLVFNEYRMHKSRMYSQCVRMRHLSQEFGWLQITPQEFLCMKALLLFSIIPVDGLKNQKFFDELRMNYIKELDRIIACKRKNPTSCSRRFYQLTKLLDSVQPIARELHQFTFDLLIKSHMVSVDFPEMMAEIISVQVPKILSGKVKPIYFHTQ
Target sequence in this assay (P40337 whole entry, looked up): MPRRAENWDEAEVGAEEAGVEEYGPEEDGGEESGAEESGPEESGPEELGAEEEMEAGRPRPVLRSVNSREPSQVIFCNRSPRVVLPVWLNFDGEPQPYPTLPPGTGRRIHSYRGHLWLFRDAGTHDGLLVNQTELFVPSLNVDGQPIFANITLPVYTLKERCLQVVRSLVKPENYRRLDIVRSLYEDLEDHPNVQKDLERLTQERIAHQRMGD

[2] = target: T1, von Hippel-Lindau disease tumor suppressor/Androgen receptor; assay: PROTAC activity at VHL/AR in human LNCaP cells assessed as induction of AR degradation at 0.01 to 1 uM measured after 16 hrs by western blot analysis; type: cell-based; conditions: dose 0.1-10 µM, in the assay text read “0.1 to 10 uM” for “0.01 to 1 uM”; summary of the method: as §1
Target sequence in this assay (P10275 whole entry, looked up): as the sequence (P10275 whole entry, looked up) above
Target sequence in this assay (P40337 whole entry, looked up): as the sequence (P40337 whole entry, looked up) above

[3] = target: T1, von Hippel-Lindau disease tumor suppressor/Androgen receptor; assay: PROTAC activity at VHL/AR in human LNCaP cells assessed as induction of AR degradation at 1 uM measured after 16 hrs by western blot analysis relative to control; type: cell-based; summary of the method: as §1
Target sequence in this assay (P10275 whole entry, looked up): as the sequence (P10275 whole entry, looked up) above
Target sequence in this assay (P40337 whole entry, looked up): as the sequence (P40337 whole entry, looked up) above

[4] = target: T1, von Hippel-Lindau disease tumor suppressor/Androgen receptor; assay: PROTAC activity at VHL/AR in human LNCaP cells assessed as induction of AR degradation at 10 uM measured after 16 hrs by western blot analysis relative to control; type: cell-based; summary of the method: as §1
Target sequence in this assay (P10275 whole entry, looked up): as the sequence (P10275 whole entry, looked up) above
Target sequence in this assay (P40337 whole entry, looked up): as the sequence (P40337 whole entry, looked up) above

[5] = target: T1, von Hippel-Lindau disease tumor suppressor/Androgen receptor; assay: PROTAC activity at VHL/AR in human LNCaP cells assessed as reduction in AR level at 100 nM measured after 6 hrs by western blot analysis; type: cell-based
Summary of the method: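 AR time-course blot in LNCaP cells (RPMI, 10% FBS, 37 °C, 5% CO2) with degrader at 100 nM over varied exposure times. Lysates in RIPA with protease inhibitors, equal protein by BCA, 7.5% SDS-PAGE, anti-AR overnight at 4 °C, β-actin loading reference, HRP detection.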
Target sequence in this assay (P10275 whole entry, looked up): as the sequence (P10275 whole entry, looked up) above
Target sequence in this assay (P40337 whole entry, looked up): as the sequence (P40337 whole entry, looked up) above

[6] = target: T1, von Hippel-Lindau disease tumor suppressor/Androgen receptor; assay: PROTAC activity at VHL/AR in human LNCaP cells assessed as induction of AR degradation measured after 16 hrs by western blot analysis; type: cell-based; summary of the method: as §1
Target sequence in this assay (P10275 whole entry): as the sequence (P10275 whole entry, looked up) above
Target sequence in this assay (P40337 whole entry): as the sequence (P40337 whole entry, looked up) above

[7] = target: T2, von Hippel-Lindau disease tumor suppressor/Bromodomain-containing protein 4 (Homo sapiens, UniProt O60885+P40337); assay: PROTAC activity at VHL/BRD4 in human MV4-11 cells assessed as induction of BRD4 degradation at 1 uM measured after 24 hrs by western blot analysis; type: cell-based
T2 sequence (P40337 whole entry, looked up, other chains not shown): as the sequence (P40337 whole entry, looked up) above
Summary of the method: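 MV-4-11 cells grown in IMDM with 10% FBS and 1% penicillin/streptomycin at 37 °C, 5% CO2. Library screen at 1 and 10 μM for 24 h; follow-up at 100, 30, 10 and 3 nM and dose response for 12 h. RIPA lysates, BCA-normalized, 7.5% SDS-PAGE, anti-BRD4 overnight at 4 °C, β-actin control, HRP-secondary chemiluminescence.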

[8] = target: T2, von Hippel-Lindau disease tumor suppressor/Bromodomain-containing protein 4; assay: PROTAC activity at VHL/BRD4 in human MV4-11 cells assessed as induction of BRD4 degradation measured after 12 hrs by western blot analysis
[9] = target: T2, von Hippel-Lindau disease tumor suppressor/Bromodomain-containing protein 4; assay: PROTAC activity at VHL/BRD4 in human MV4-11 cells assessed as induction of BRD4 degradation at 3 to 100 nM measured after 12 hrs by western blot analysis; conditions: dose 3-100 nM

Cc1ncsc1-c1ccc(CNC(=O)[C@@H]2C[C@@H](O)CN2C(=O)[C@@H](NC(=O)CCCCCCCCN2Cc3cc(C(=O)N[C@H]4C(C)(C)[C@H](Oc5ccc(C#N)c(Cl)c5)C4(C)C)ccc3C2=O)C(C)(C)C)cc1
Activity [1]: Active

CC1(C)[C@H](NC(=O)c2ccc3c(c2)CN(C2CCC(=O)NC2=O)C3=O)C(C)(C)[C@H]1Oc1ccc(C#N)c(Cl)c1 (some centres not stated)
Activity [1]: Active

Cc1ncsc1-c1ccc(CNC(=O)[C@@H]2C[C@@H](O)CN2C(=O)[C@@H](NC(=O)COCCOCCOCCN2Cc3cc(C(=O)N[C@H]4C(C)(C)[C@H](Oc5ccc(C#N)c(Cl)c5)C4(C)C)ccc3C2=O)C(C)(C)C)cc1
Activity [1]: Active

Cc1ncsc1-c1ccc(CNC(=O)[C@@H]2C[C@@H](O)CN2C(=O)[C@@H](NC(=O)COCCOCCOCCOCCN2Cc3cc(C(=O)N[C@H]4C(C)(C)[C@H](Oc5ccc(C#N)c(Cl)c5)C4(C)C)ccc3C2=O)C(C)(C)C)cc1
Activity [1]: Active

Cc1ncsc1-c1ccc(CNC(=O)[C@@H]2C[C@@H](O)CN2C(=O)[C@@H](NC(=O)CCCCCCCN2Cc3cc(C(=O)N[C@H]4C(C)(C)[C@H](Oc5ccc(C#N)c(Cl)c5)C4(C)C)ccc3C2=O)C(C)(C)C)cc1
Activity [2]: Active

Cc1ncsc1-c1ccc(CNC(=O)[C@@H]2C[C@@H](O)CN2C(=O)[C@@H](NC(=O)CCCCCN2Cc3cc(C(=O)N[C@H]4C(C)(C)[C@H](Oc5ccc(C#N)c(Cl)c5)C4(C)C)ccc3C2=O)C(C)(C)C)cc1
Activity [1]: Active

Cc1ncsc1-c1ccc(CNC(=O)[C@@H]2C[C@@H](O)CN2C(=O)[C@@H](NC(=O)COCCOCCN2Cc3cc(C(=O)N[C@H]4C(C)(C)[C@H](Oc5ccc(C#N)c(Cl)c5)C4(C)C)ccc3C2=O)C(C)(C)C)cc1
Activity [1]: Active

Cc1ncsc1-c1ccc(CNC(=O)[C@@H]2C[C@@H](O)CN2C(=O)[C@@H](NC(=O)CCN2Cc3cc(C(=O)N[C@H]4C(C)(C)[C@H](Oc5ccc(C#N)c(Cl)c5)C4(C)C)ccc3C2=O)C(C)(C)C)cc1
Activity [1]: Active

Cc1ncsc1-c1ccc(CNC(=O)[C@@H]2C[C@@H](O)CN2C(=O)[C@@H](NC(=O)CCCCCCCN2Cc3ccc(C(=O)N[C@H]4C(C)(C)[C@H](Oc5ccc(C#N)c(Cl)c5)C4(C)C)cc3C2=O)C(C)(C)C)cc1
Activity [1]: Active | Activity [3]: 73% | Activity [4]: 40% | Activity [2]: Active | Activity [5]: Active | DC50 [6]: 0.0419 µM

Cc1ncsc1-c1ccc(CNC(=O)[C@@H]2C[C@@H](O)CN2C(=O)[C@@H](NC(=O)CCCCN2Cc3ccc(NC(=O)C[C@@H]4N=C(c5ccc(Cl)cc5)c5c(sc(C)c5C)-n5c(C)nnc54)cc3C2=O)C(C)(C)C)cc1
Activity [7]: Active

Cc1ncsc1-c1ccc(CNC(=O)[C@@H]2C[C@@H](O)CN2C(=O)[C@@H](NC(=O)CCCCN2Cc3cc(C(=O)N[C@H]4C(C)(C)[C@H](Oc5ccc(C#N)c(Cl)c5)C4(C)C)ccc3C2=O)C(C)(C)C)cc1
Activity [1]: Active

Cc1ncsc1-c1ccc(CNC(=O)[C@@H]2C[C@@H](O)CN2C(=O)[C@@H](NC(=O)CCCCCCCNC(=O)c2ccc(C(=O)N[C@H]3C(C)(C)[C@H](Oc4ccc(C#N)c(Cl)c4)C3(C)C)cc2)C(C)(C)C)cc1
Activity [2]: Active

Cc1ncsc1-c1ccc(CNC(=O)[C@@H]2C[C@@H](O)CN2C(=O)[C@@H](NC(=O)COCCN2Cc3cc(C(=O)N[C@H]4C(C)(C)[C@H](Oc5ccc(C#N)c(Cl)c5)C4(C)C)ccc3C2=O)C(C)(C)C)cc1
Activity [1]: Active

Cc1ncsc1-c1ccc(CNC(=O)[C@@H]2C[C@@H](O)CN2C(=O)[C@@H](NC(=O)CCCCCCCCCCN2Cc3cc(C(=O)N[C@H]4C(C)(C)[C@H](Oc5ccc(C#N)c(Cl)c5)C4(C)C)ccc3C2=O)C(C)(C)C)cc1
Activity [1]: Active

Cc1ncsc1-c1ccc(CNC(=O)[C@@H]2C[C@@H](O)CN2C(=O)[C@@H](NC(=O)CCCCCCN2Cc3cc(C(=O)N[C@H]4C(C)(C)[C@H](Oc5ccc(C#N)c(Cl)c5)C4(C)C)ccc3C2=O)C(C)(C)C)cc1
Activity [1]: Active

Cc1ncsc1-c1ccc(CNC(=O)[C@@H]2C[C@@H](O)CN2C(=O)[C@@H](NC(=O)CCCCN2Cc3cc(NC(=O)C[C@@H]4N=C(c5ccc(Cl)cc5)c5c(sc(C)c5C)-n5c(C)nnc54)ccc3C2=O)C(C)(C)C)cc1
DC50 [8]: 0.0089 µM | Activity [9]: Active
